{
  "source": "ChEMBL document CHEMBL1142626",
  "about": "“Insecticidal and mutagenic evaluation of two annonaceous acetogenins” (J Nat Prod, 2000)",
  "key": {"Salmonella typhimurium [1]": {"test_system": "Salmonella typhimurium", "experiment": "Mutagenic activity in Salmonella Typhimurium TA98 assessed as number of revertants at 50 ug/plate in presence of Wistar rat S9 liver homogenate", "format": "toxicity, organism-based, Liver S9 fraction", "settings": "salmonella enterica subsp. enterica serovar typhimurium", "how_it_was_run": "(§1)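 Salmonella/microsome plate test (Ames) in strain TA98, with genetic markers and spontaneous revertant counts verified routinely. Run with and without S9 mix, the S9 being liver postmitochondrial supernatant from male Wistar rats of about 200 g. Doses ran from 0.01 to 100 µg/plate. Revertants are the mean of triplicate plates with standard error. Positive controls were 0.5 µg 4-nitroquinoline-N-oxide without S9 and 15 µg 2-aminoanthracene with S9.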"}, "Salmonella typhimurium [2]": {"test_system": "Salmonella typhimurium", "experiment": "Mutagenic activity in Salmonella Typhimurium TA100 assessed as number of revertants at 100 ug/plate in presence of Wistar rat S9 liver homogenate", "format": "toxicity, organism-based, Liver S9 fraction", "settings": "salmonella enterica subsp. enterica serovar typhimurium", "how_it_was_run": "(§2)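 Salmonella/microsome plate test, with or without S9 from livers of male Wistar rats (~200 g). Strain markers and spontaneous revertant counts were routinely verified. Revertants are reported as mean ± standard error of triplicate plates. Strain-specific positive controls were used, with 2-aminoanthracene for all strains when S9 was present.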"}, "Salmonella typhimurium [3]": {"test_system": "Salmonella typhimurium", "experiment": "Mutagenic activity in Salmonella Typhimurium TA102 assessed as number of revertants at 100 ug/plate in presence of Wistar rat S9 liver homogenate", "format": "toxicity, organism-based, Liver S9 fraction", "settings": "salmonella enterica subsp. enterica serovar typhimurium", "how_it_was_run": "as §2"}, "Myzus persicae": {"test_system": "Myzus persicae", "experiment": "Antifeedant effect against Myzus persicae assessed as inhibition index at 100 ug/cm2 relative to control", "format": "functional", "parameters": "scale not given: the % may be the effect or the level left", "how_it_was_run": "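Choice settling test on apterous adult M. persicae: 20 boxes of 10 aphids per treatment. Settling inhibition %SI = [1 − (%aphids on treated/%aphids on control surface)] × 100.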"}, "Salmonella typhimurium [4]": {"test_system": "Salmonella typhimurium", "experiment": "Bactericidal activity against Salmonella Typhimurium TA98 assessed as viability after 24 hrs in absence of Wistar rat S9 liver homogenate", "format": "functional, organism-based", "settings": "Salmonella enterica subsp. enterica serovar Typhimurium", "how_it_was_run": "(§3)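 Viability assay: test solution or DMSO was mixed with diluted overnight culture and phosphate buffer (no S9) in top agar with histidine/biotin. The mixture was spread on nutrient agar and incubated 24 h at 37 °C. Colonies were counted to give viable bacteria per mL; positive and negative controls included; triplicate.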"}, "Salmonella typhimurium [5]": {"test_system": "Salmonella typhimurium", "experiment": "Mutagenic activity in Salmonella Typhimurium TA100 assessed as number of revertants at 10 ug/plate in absence of Wistar rat S9 liver homogenate", "format": "toxicity, organism-based", "settings": "salmonella enterica subsp. enterica serovar typhimurium", "how_it_was_run": "as §2"}, "Salmonella typhimurium [6]": {"test_system": "Salmonella typhimurium", "experiment": "Mutagenic activity in Salmonella Typhimurium TA100 assessed as number of revertants at 1 ug/plate in presence of Wistar rat S9 liver homogenate", "format": "toxicity, organism-based, Liver S9 fraction", "settings": "salmonella enterica subsp. enterica serovar typhimurium", "how_it_was_run": "as §2"}, "Salmonella typhimurium [7]": {"test_system": "Salmonella typhimurium", "experiment": "Mutagenic activity in Salmonella Typhimurium TA102 assessed as number of revertants at 20 ug/plate in absence of Wistar rat S9 liver homogenate", "format": "toxicity, organism-based", "settings": "salmonella enterica subsp. enterica serovar typhimurium", "how_it_was_run": "as §2"}, "Salmonella typhimurium [8]": {"test_system": "Salmonella typhimurium", "experiment": "Mutagenic activity in Salmonella Typhimurium TA98 assessed as number of revertants at 10 ug/plate in absence of Wistar rat S9 liver homogenate", "format": "toxicity, organism-based", "settings": "salmonella enterica subsp. enterica serovar typhimurium", "how_it_was_run": "as §2"}, "Salmonella typhimurium [9]": {"test_system": "Salmonella typhimurium", "experiment": "Mutagenic activity in Salmonella Typhimurium TA98 assessed as number of revertants at 20 ug/plate in absence of Wistar rat S9 liver homogenate", "format": "toxicity, organism-based", "settings": "salmonella enterica subsp. enterica serovar typhimurium", "how_it_was_run": "as §1"}, "Spodoptera littoralis [10]": {"test_system": "Spodoptera littoralis", "experiment": "Antifeedant effect against Spodoptera littoralis L6 larvae assessed as relative consumption rate at 10 ug, po after 72 hrs", "format": "functional", "how_it_was_run": "(§4)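 Preweighed, newly emerged S. littoralis L6 larvae (20 per experiment) were orally cannulated with 10 µg in 2 µL DMSO; controls got solvent alone. Relative consumption and growth rates were calculated at 72 h on a dry-weight basis. Log-transformed weights were analysed by ANOVA with LSD tests.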"}, "Salmonella typhimurium [11]": {"test_system": "Salmonella typhimurium", "experiment": "Mutagenic activity in Salmonella Typhimurium TA102 assessed as number of revertants at 100 ug/plate in absence of Wistar rat S9 liver homogenate", "format": "toxicity, organism-based", "settings": "salmonella enterica subsp. enterica serovar typhimurium", "how_it_was_run": "as §2"}, "Salmonella typhimurium [12]": {"test_system": "Salmonella typhimurium", "experiment": "Mutagenic activity in Salmonella Typhimurium TA100 assessed as number of revertants at 20 ug/plate in presence of Wistar rat S9 liver homogenate", "format": "toxicity, organism-based, Liver S9 fraction", "settings": "salmonella enterica subsp. enterica serovar typhimurium", "how_it_was_run": "as §2"}, "Spodoptera littoralis [13]": {"test_system": "Spodoptera littoralis", "experiment": "Antifeedant effect against Spodoptera littoralis L6 larvae assessed as relative growth rate at 10 ug, po after 72 hrs", "format": "functional", "how_it_was_run": "as §4"}, "Salmonella typhimurium [14]": {"test_system": "Salmonella typhimurium", "experiment": "Mutagenic activity in Salmonella Typhimurium TA100 assessed as number of revertants at 0.1 ug/plate in absence of Wistar rat S9 liver homogenate", "format": "toxicity, organism-based", "settings": "salmonella enterica subsp. enterica serovar typhimurium", "how_it_was_run": "as §2"}, "Salmonella typhimurium [15]": {"test_system": "Salmonella typhimurium", "experiment": "Mutagenic activity in Salmonella Typhimurium TA102 assessed as number of revertants at 20 ug/plate in presence of Wistar rat S9 liver homogenate", "format": "toxicity, organism-based, Liver S9 fraction", "settings": "salmonella enterica subsp. enterica serovar typhimurium", "how_it_was_run": "as §2"}, "Salmonella typhimurium [16]": {"test_system": "Salmonella typhimurium", "experiment": "Mutagenic activity in Salmonella Typhimurium TA98 assessed as number of revertants at 100 ug/plate in absence of Wistar rat S9 liver homogenate", "format": "toxicity, organism-based", "settings": "salmonella enterica subsp. enterica serovar typhimurium", "how_it_was_run": "as §1"}, "Salmonella typhimurium [17]": {"test_system": "Salmonella typhimurium", "experiment": "Mutagenic activity in Salmonella Typhimurium TA102 assessed as number of revertants at 0.01 ug/plate in presence of Wistar rat S9 liver homogenate", "format": "toxicity, organism-based, Liver S9 fraction", "settings": "salmonella enterica subsp. enterica serovar typhimurium", "how_it_was_run": "as §2"}, "Salmonella typhimurium [18]": {"test_system": "Salmonella typhimurium", "experiment": "Mutagenic activity in Salmonella Typhimurium TA98 assessed as number of revertants at 100 ug/plate in presence of Wistar rat S9 liver homogenate", "format": "toxicity, organism-based, Liver S9 fraction", "settings": "salmonella enterica subsp. enterica serovar typhimurium", "how_it_was_run": "as §1"}, "[19]": {"test_system": "Leptinotarsa decemlineata", "experiment": "Antifeedant effect against Leptinotarsa decemlineata assessed as feeding reduction", "format": "functional, organism-based", "how_it_was_run": "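Choice test on leaf disks using adult L. decemlineata or newly emerged fifth-instar S. littoralis larvae. Five to 10 plates per treatment, three insects each. Uneaten leaf-disk area was measured by scanner. %FR = [1 − (treatment/control consumption)] × 100 per arena. Where FR exceeded 50%, EC50 was taken from linear regression of %FR on log dose.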"}, "Salmonella typhimurium [20]": {"test_system": "Salmonella typhimurium", "experiment": "Mutagenic activity in Salmonella Typhimurium TA98 assessed as number of revertants at 0.01 ug/plate in absence of Wistar rat S9 liver homogenate", "format": "toxicity, organism-based", "settings": "salmonella enterica subsp. enterica serovar typhimurium", "how_it_was_run": "as §2"}, "Salmonella typhimurium [21]": {"test_system": "Salmonella typhimurium", "experiment": "Mutagenic activity in Salmonella Typhimurium TA98 assessed as number of revertants at 0.1 ug/plate in presence of Wistar rat S9 liver homogenate", "format": "toxicity, organism-based, Liver S9 fraction", "settings": "salmonella enterica subsp. enterica serovar typhimurium", "how_it_was_run": "as §2"}, "[22]": {"test_system": "Leptinotarsa decemlineata", "experiment": "Insecticidal activity against Leptinotarsa decemlineata assessed as mortality at 5 ug by hemolymph injection after 72 hrs", "format": "functional", "how_it_was_run": "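Adult L. decemlineata (20 beetles) were injected with 5 µg in DMSO through the metepimeron suture of the thorax. Beetles were kept on potato leaves. Symptoms and mortality were recorded up to 3 days, analysed by contingency tables and Abbott-corrected.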"}, "Salmonella typhimurium [23]": {"test_system": "Salmonella typhimurium", "experiment": "Mutagenic activity in Salmonella Typhimurium TA100 assessed as number of revertants at 20 ug/plate in absence of Wistar rat S9 liver homogenate", "format": "toxicity, organism-based", "settings": "salmonella enterica subsp. enterica serovar typhimurium", "how_it_was_run": "as §2"}, "Salmonella typhimurium [24]": {"test_system": "Salmonella typhimurium", "experiment": "Bactericidal activity against Salmonella Typhimurium TA102 assessed as viability after 24 hrs in absence of Wistar rat S9 liver homogenate", "format": "functional, organism-based", "settings": "Salmonella enterica subsp. enterica serovar Typhimurium", "how_it_was_run": "as §3"}},
  "data": [
    {"smiles": "CCCCCCCCCCCC[C@@H](O)[C@H]1CC[C@H]([C@H](O)CCCC[C@H](O)CCCCC[C@@H](O)CC2=CC(C)OC2=O)O1", "note": "(stereo not given in full) [ANNONACIN]", "values": [
      {"measurement": "Activity", "setting": "Salmonella typhimurium [1]", "value": 25},
      {"measurement": "Activity", "setting": "Salmonella typhimurium [2]", "value": 88},
      {"measurement": "Activity", "setting": "Salmonella typhimurium [3]", "value": 437},
      {"measurement": "Activity", "setting": "Myzus persicae", "value": "<40", "unit": "%"},
      {"measurement": "Activity", "setting": "Salmonella typhimurium [4]", "value": "Non-toxic"},
      {"measurement": "Activity", "setting": "Salmonella typhimurium [5]", "value": 104},
      {"measurement": "Activity", "setting": "Salmonella typhimurium [6]", "value": 140},
      {"measurement": "Activity", "setting": "Salmonella typhimurium [7]", "value": 204},
      {"measurement": "Activity", "setting": "Salmonella typhimurium [8]", "value": 34},
      {"measurement": "Activity", "setting": "Salmonella typhimurium [9]", "value": 36},
      {"measurement": "Activity", "setting": "Spodoptera littoralis [10]", "value": 20.53, "unit": "mg"},
      {"measurement": "Activity", "setting": "Salmonella typhimurium [11]", "value": 126},
      {"measurement": "Activity", "setting": "Salmonella typhimurium [12]", "value": 139},
      {"measurement": "Activity", "setting": "Spodoptera littoralis [13]", "value": 3.44, "unit": "mg"},
      {"measurement": "Activity", "setting": "Salmonella typhimurium [14]", "value": 142},
      {"measurement": "Activity", "setting": "Salmonella typhimurium [15]", "value": 432},
      {"measurement": "Activity", "setting": "Salmonella typhimurium [16]", "value": 14},
      {"measurement": "Activity", "setting": "Salmonella typhimurium [17]", "value": 443},
      {"measurement": "Activity", "setting": "Salmonella typhimurium [18]", "value": 28},
      {"measurement": "EC50", "setting": "[19]", "value": 10, "unit": "microg/cm2"},
      {"measurement": "Activity", "setting": "Salmonella typhimurium [20]", "value": 33},
      {"measurement": "Activity", "setting": "Salmonella typhimurium [21]", "value": 21},
      {"measurement": "Activity", "setting": "[22]", "value": 29.68, "unit": "%"},
      {"measurement": "Activity", "setting": "Salmonella typhimurium [23]", "value": 96},
      {"measurement": "Activity", "setting": "Salmonella typhimurium [24]", "value": "Non-toxic"}
    ]}
  ]
}
